Measured values as given in ChEMBL document CHEMBL3227985, “N-Alkylated 2-aminotetralins: central dopamine-receptor stimulating activity” (J Med Chem, 1979).
Calls of active or inactive are those of the source. The rule behind the calls is not given here.

Experiments:
Rattus norvegicus [1] = assay: Central dopamine receptor stimulating activity in Sprague-Dawley rat assessed as reduction in DOPA accumulation in limbic region of brain at 2 umol/kg, sc by spectrophotometric method; assay type: functional; details: Limbic system
In short: (§1)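 Male Sprague-Dawley rats (200-350 g), reserpinized. Compounds dissolved in saline immediately before use, neutral pH, 10 mL/kg, given sc over a dose range. Aromatic-L-amino-acid decarboxylase inhibited (100 mg/kg). Dopa and 5-HTP accumulation measured spectrophotometrically in striatum, limbic forebrain and remaining hemispheral portions. ED50 = dose giving 50% of maximal reduction versus control portions, estimated from dose-response curves. Experiments run 9–12 a.m.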

Rattus norvegicus [2] = assay: Central dopamine receptor stimulating activity in Sprague-Dawley rat assessed as reduction in DOPA accumulation in striatum of brain at 2 umol/kg, sc by spectrophotometric method; assay type: functional; in short: as §1
Rattus norvegicus [3] = assay: Central noradrenaline receptor stimulating activity in Sprague-Dawley rat assessed as reduction in DOPA accumulation in hemispheral portion of cerebrum at 2 umol/kg, sc by spectrophotometric method; assay type: functional, organism-based; in short: as §1
Rattus norvegicus [4] = assay: Central serotonin receptor stimulating activity in Sprague-Dawley rat assessed as reduction in 5-HTP accumulation in limbic region of brain at 2 umol/kg, sc by spectrophotometric method; assay type: functional, organism-based; details: Limbic system; in short: as §1
Rattus norvegicus [5] = assay: Central serotonin receptor stimulating activity in Sprague-Dawley rat assessed as reduction in 5-HTP accumulation in striatum of brain at 2 umol/kg, sc by spectrophotometric method; assay type: functional, organism-based; in short: as §1
Rattus norvegicus [6] = assay: Central serotonin receptor stimulating activity in Sprague-Dawley rat assessed as reduction in 5-HTP accumulation in hemispheral portion of cerebrum at 2 umol/kg, sc by spectrophotometric method; assay type: functional, organism-based; in short: as §1
Rattus norvegicus [7] = assay: Central dopamine receptor stimulating activity in reserpenized Sprague-Dawley rat assessed as duration of action of motor activity at 2 umol/kg, sc measured 6 hrs post-reserpine challenge by motility meter analysis; assay type: functional
In short: (§2)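 Male Sprague-Dawley rats (200-350 g) given reserpine 10 mg/kg ip 6 h before testing. Drug in saline, 2 µmol/kg sc in the neck. Rats then placed singly in photocell motility meters. Counts recorded per 5-min period until effect ceased (<10 counts/5 min), giving duration and AUC. Means of four to six recordings. Testing 1–6 p.m.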

Rattus norvegicus [8] = assay: Central dopamine receptor stimulating activity in reserpenized Sprague-Dawley rat assessed as latency period of motor activity at 2 umol/kg, sc measured 6 hrs post-reserpine challenge by motility meter analysis; assay type: functional; in short: as §2
Rattus norvegicus [9] = assay: Central dopamine receptor stimulating activity in reserpenized Sprague-Dawley rat assessed as duration of action of motor activity at 20 umol/kg, po administered via stomach tube measured 6 hrs post-reserpine challenge by motility meter analysis; assay type: functional
In short: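 Male Sprague-Dawley rats (200-350 g) given reserpine 10 mg/kg ip 6 h before testing. Drug in saline, 20 µmol/kg po by stomach tube. Rats then placed singly in photocell motility meters. Counts recorded per 5-min period until effect ceased (<10 counts/5 min) to give duration of action. Testing 1–6 p.m.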

Rattus norvegicus [10] = assay: Toxicity in sc dosed Sprague-Dawley rat assessed as gross behaviour at ED50; assay type: organism-based; details: in vivo

Structure (SMILES) | ED50 (Rattus norvegicus [1]) [µmol/kg] | ED50 (Rattus norvegicus [2]) [µmol/kg] | Activity (Rattus norvegicus [3]) | Activity (Rattus norvegicus [4]) | Activity (Rattus norvegicus [5]) | Activity (Rattus norvegicus [6]) | Time (Rattus norvegicus [7]) [min] | Time (Rattus norvegicus [8]) [min] | Time (Rattus norvegicus [9]) [min] | Activity (Rattus norvegicus [10])
Br.CCCN(CC)C1CCc2c(O)cccc2C1 (stereo not drawn) | 0.024 | 0.017 | inactive | inactive | inactive | inactive | 82 | 0 | 40 | Non-toxic
CN1CCc2cccc3c2[C@H]1Cc1ccc(O)c(O)c1-3 [APOMORPHINE] | 0.19 | 0.22 | – | – | – | – | 60 | 0 | 33 | –
Br.CCCCN(CCC)C1CCc2c(O)cccc2C1 (stereo not drawn) | 0.011 | 0.014 | inactive | inactive | inactive | inactive | 158 | 0 | 117 | Non-toxic
CCCCCN(CCC)C1CCc2c(cccc2OC)C1.O=C(O)C(=O)O (stereo not drawn) | 0.092 | 0.101 | inactive | inactive | inactive | inactive | 93 | 15 | – | Non-toxic
CCCN(CC)C1CCc2c(cccc2OC)C1.Cl (stereo not drawn) | 0.065 | 0.062 | inactive | inactive | inactive | inactive | 96 | 13 | – | Non-toxic
Br.CCCN(CCC)C1CCc2c(O)cccc2C1 (stereo not drawn) | 0.011 | 0.009 | inactive | inactive | inactive | inactive | 127 | 0 | 121 | Non-toxic
Br.CCCN(C)C1CCc2c(O)cccc2C1 (stereo not drawn) | 0.023 | 0.029 | inactive | inactive | inactive | inactive | 73 | 0 | – | Non-toxic
Br.CCCN(CCC)C1CCc2c(ccc(O)c2O)C1 (stereo not drawn) | 0.007 | 0.007 | inactive | inactive | inactive | inactive | 193 | 0 | – | Non-toxic
Br.CCCCN(CC)C1CCc2c(O)cccc2C1 (stereo not drawn) | 0.03 | 0.035 | inactive | inactive | inactive | inactive | 118 | 0 | 63 | Non-toxic
CCCN(CCc1ccccc1)C1CCc2c(O)cccc2C1.Cl (stereo not drawn) | 0.022 | 0.017 | inactive | inactive | inactive | inactive | 53 | 0 | – | Non-toxic
CCCN(C)C1CCc2c(cccc2OC)C1.Cl (stereo not drawn) | 0.12 | 0.096 | inactive | inactive | inactive | inactive | 69 | 15 | – | Non-toxic
Br.CCCN(C(C)C)C1CCc2c(O)cccc2C1 (stereo not drawn) | 0.07 | 0.087 | inactive | inactive | inactive | inactive | 55 | 4 | – | Non-toxic
